Measured values from different studies.
Lines come from different studies, so protocols differ.
Cell line: MCF7
Read-out: cell growth or viability

With `Cc1ccc(-c2cc(-c3ccc(Cl)c(F)c3)c3c(=O)[nH]c(=O)[nH]c3n2)cc1` the IC50 was 14.6 µM (MTT; 48 h).
With `C=CC(=O)NC1CCN(c2ncc3ncnc(Nc4ccc(Oc5ccc6c(c5)ncn6C)c(C)c4)c3n2)CC1` the EC50 was 5220 nM.
The IC50 of `Cc1ccc(-c2cc(-c3ccc(N(C)C)cc3)c3c(=O)[nH]c(=O)[nH]c3n2)cc1` is reported as 10.1 µM (MTT; 48 h).
With `C[C@@H]1CC[C@@H]([C@](O)(CNCc2ccccc2)COCc2ccc(F)cc2)[C@H](OCc2ccc(F)cc2)C1` the inhibition was 100% (MTT; 30 µM, 72 h).
The EC50 of `CN(C)C(=O)c1cc2cnc(Nc3ccc(N4CCNCC4)cn3)nc2n1C1CCCC1` is reported as 100 nM (5 days).
For `COc1ccc(COC[C@@](O)(CNCc2ccccc2)[C@@H]2CC[C@@H](C)C[C@H]2OCc2ccc(OC)cc2)cc1`, the inhibition was 102% (MTT; 30 µM, 72 h).
`Cc1nc(Nc2ccc3c(c2)/C(=C/c2ccccc2C)C(=O)N3C)c2ccccc2n1` has an IC50 of 21.4 µM (MTT).
For `C[C@@H]1CC[C@@H]([C@@](O)(CNCc2cccc3ccccc23)COCc2ccccc2)[C@H](OCc2ccccc2)C1`, the inhibition was 82.9% (MTT; 10 µM, 72 h).
The EC50 of `Cc1nc(NC(=O)N2CCC[C@H]2C(N)=O)sc1-c1ccnc(C(C)(C)C(F)(F)F)c1` is reported as 177 nM (5 days).
The inhibition of `C[C@@H]1CC[C@@H]([C@](C)(O)CNCc2ccccc2)[C@H](OCc2ccccc2)C1` is reported as 98% (MTT; 30 µM, 72 h).
The IC50 of `COc1ccc(-c2cc(-c3cc(OC)ccc3OC)c3c(=O)[nH]c(=O)[nH]c3n2)cc1` is reported as 14.3 µM (MTT; 48 h).
With `O=C(Nc1ccc(Oc2nnc(-c3ccc(Cl)cc3)c3ccccc23)cc1)c1cccc([N+](=O)[O-])c1` the viability was 9.78% (MTT; 0.625 µM, 24 h).
`COc1ccc(-c2cc(-c3ccc(OC)cc3)c3c(=O)n(C)c(=O)n(C)c3n2)cc1` has an IC50 of 18.6 µM (MTT; 48 h).
For `CC(=O)c1nn(-c2ccc(C)cc2)/c(=N/N=C(\C)c2ccc(NC(=O)c3ccccc3)cc2)s1`, the viability was 6.47% (MTT; 2.5 µM).
`COc1ccc(-c2cc(-c3ccc(Br)cc3)c3c(=O)[nH]c(=O)[nH]c3n2)cc1` has an IC50 of 9.94 µM (MTT; 48 h).
The inhibition of `COc1cccc(CNC[C@@](C)(O)[C@@H]2CC[C@@H](C)C[C@H]2OCc2ccccc2)c1` is reported as 76.8% (MTT; 10 µM, 72 h).
`CC(=O)Nc1ccc(Oc2nnc(-c3ccc(Cl)cc3)c3ccccc23)cc1` has a viability of 3.72% (MTT; 5 µM, 24 h).
The viability of `CC(=O)Nc1ccc(/C(C)=N/N=c2\sc(C(C)=O)nn2-c2ccc(C)cc2)cc1` is reported as 49.5% (MTT; 1.25 µM).
`COc1cccc2c1C(=O)c1c(O)c3c(c(O)c1C2=O)C[C@@](O)(C(=O)CO)C[C@@H]3O[C@H]1C[C@H](N)[C@H](O)[C@H](C)O1` gave an inhibition of 96.8% (MTT; 100 µM, 48 h).
With `CC(=NNC(=O)c1ccncc1)c1ccc(Nc2nnc(-c3ccc(Cl)cc3)c3ccccc23)cc1` the viability was 5.58% (MTT; 2.5 µM, 24 h).
With `CC(=O)c1c(C)c2cnc(Nc3ccc(N4CCNCC4)cn3)nc2n(C2CCCC2)c1=O` the EC50 was 38.3 nM (5 days).
`O=C(Nc1ccccc1)Nc1ccc(Oc2nnc(-c3ccc(Cl)cc3)c3ccccc23)cc1` has a viability of 11.3% (MTT; 0.312 µM, 24 h).
For `CCOC(=O)c1nn(-c2cccc(Cl)c2)/c(=N/N=C(\C)c2ccc(NC(=O)c3ccccc3)cc2)s1`, the viability was 2.67% (MTT; 2.5 µM).
The viability of `CC(=NNC(=O)c1cccnc1)c1ccc(Nc2nnc(-c3ccc(Cl)cc3)c3ccccc23)cc1` is reported as 100% (MTT; 0.312 µM, 24 h).
`COC(=O)COc1c(Cc2cc(C(C)(C)CC(C)(C)C)cc(-n3nc4ccccc4n3)c2OCC(=O)OC)cc(C(C)(C)CC(C)(C)C)cc1-n1nc2ccccc2n1` has a GI50 of 3.18 µM (MTT).
The viability of `CC(=O)c1nn(-c2ccccc2Cl)/c(=N/N=C(\C)c2ccc(NC(=O)c3ccccc3)cc2)s1` is reported as 5.78% (MTT; 10 µM).
The IC50 of `COc1ccc(-c2cc(-c3ccc(Cl)cc3)c3c(=O)n(C)c(=O)n(C)c3n2)cc1` is reported as 14.4 µM (MTT; 48 h).
`C[C@@H]1CC[C@@H]([C@](O)(CNCc2ccc(F)cc2)COCc2ccc(F)cc2)[C@H](OCc2ccc(F)cc2)C1` gave an inhibition of 93.7% (MTT; 10 µM, 72 h).
`COc1cc2ncnc(Nc3ccc4c(c3)/C(=C/c3ccccc3)C(=O)N4)c2cc1OC` has an IC50 of 18.6 µM (MTT).
`C[C@@H]1CC[C@@H]([C@](C)(O)CNCc2cccc3ccccc23)[C@H](OCc2ccccc2)C1` has an inhibition of 92.2% (MTT; 30 µM, 72 h).
With `CC(=NNC(N)=S)c1ccc(Nc2nnc(-c3ccc(Cl)cc3)c3ccccc23)cc1` the cell death was 49.5% (MTT; 0.156 µM).
